Format in all cases: functional
For test [1], the species on record is Mus musculus. Nature of the test: Compound was tested for the immunomodulatory activity in vitro expressed as stimulation index by lymphocyte transformation test at 0.01 ug/mL. The procedure, abridged: (§1)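 Normal Swiss mouse splenocytes, RBCs lysed with 0.83% NH4Cl in 10 mM Tris pH 7.2, held at 5x10⁶ cells/ml in RPMI with 10% FCS. Cells cultured 72 h at 37°C in CO₂ with PHA-P mitogen and peptide (10, 1, 0.1, 0.01 µg/ml), then [³H]thymidine pulse and 18 h further incubation. Read as DPM ratio to untreated wells; triplicate runs, ±SD.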

The species entered for test [2] is Mus musculus. Nature of the test: Compound was tested for the immunomodulatory activity in vitro expressed as stimulation index by lymphocyte transformation test at 0.1 ug/mL. An outline of the steps:
as §1

The species named for test [3] is Mus musculus. Nature of the test: Compound was tested for the immunomodulatory activity in vitro expressed as stimulation index by lymphocyte transformation test at 1 ug/mL. An outline of the steps: as §1
For test [4], the species on record is Mus musculus. The test can be described thus: Compound was tested for the immunomodulatory activity in vitro expressed as stimulation index by lymphocyte transformation test at 10 ug/mL. An outline of the steps:
as §1

For test [5], the species on record is Mus musculus. The test can be described thus: Compound was tested for the immunomodulatory activity in vitro expressed as stimulation index by mixed lymphocyte reaction at 0.1 ug/mL.
The species entered for test [6] is Mus musculus. The test can be described thus: Compound was tested for the immunomodulatory activity in vitro expressed as stimulation index by mixed lymphocyte reaction at 1 ug/mL.
The species entered for test [7] is Mus musculus. Nature of the test: Compound was tested for the immunomodulatory activity in vitro expressed as stimulation index by mixed lymphocyte reaction at 10 ug/mL.
Test [8] is filed under the species Mus musculus. Nature of the test: Compound was tested for the immunomodulatory activity in vitro expressed as stimulation index by mixed lymphocyte reaction 1 ug/mL.
The species entered for test [9] is Mus musculus. The test can be described thus: Compound was tested for the immunomodulatory activity in vitro expressed as stimulation index by mixed lymphocyte reaction (MLR) at 10 ug/mL.

Non-standard residues stand in square brackets, D forms with d. Residues, ends and D or L forms follow the SMILES beside them. Ac5c = NC1(C(=O)O)CCCC1; GABA = NCCCC(=O)O

Regarding `CC[C@H](C)[C@H](NC(=O)[C@@H]1CCCN1C(=O)[C@H](CCC(=O)O)NC(=O)[C@@H](N)C(C)C)C(=O)N1CCC[C@H]1C(=O)N[C@@H](Cc1ccc(O)cc1)C(=O)O`, the Stimulation index is recorded as 1.27 in the test listed under Mus musculus [1]; 1.43 in the test listed under Mus musculus [2]; 1.5 in the test listed under Mus musculus [3]; 1.45 in the test listed under Mus musculus [4]; 1 in the test filed under Mus musculus [5]; 0.9 in the test listed under Mus musculus [6]. In the test filed under Mus musculus [7], this compound displayed a Stimulation index of 0.9.
For `CC[C@@H](C)[C@@H](NC(=O)[C@@H]1CCCN1C(=O)[C@H](CCC(=O)O)NC(=O)[C@@H](N)C(C)C)C(=O)N1CCC[C@H]1C(=O)N[C@H](Cc1ccc(O)cc1)C(=O)O`, the Stimulation index in the test filed under Mus musculus [1] is on record as 0.82; in the test listed under Mus musculus [2], 1.08; in the test listed under Mus musculus [3], 1.22; in the test filed under Mus musculus [4], 1.18; in the test filed under Mus musculus [8], 0.75; in the test filed under Mus musculus [5] it was 0.93. Further, in the test filed under Mus musculus [7], the Stimulation index is 0.77.
Turning to `CC[C@@H](C)[C@@H](NC(=O)[C@@H]1CCCN1C(=O)[C@@H](CCC(=O)O)NC(=O)[C@H](C)N)C(=O)N1CCC[C@H]1C(=O)N[C@H](Cc1ccc(O)cc1)C(=O)O`, the Stimulation index in the test filed under Mus musculus [1] was 1.17; in the test filed under Mus musculus [2], 1.57; in the test filed under Mus musculus [3], 1.4; in the test listed under Mus musculus [4], 1.22; in the test filed under Mus musculus [5], 0.74; in the test filed under Mus musculus [6], 0.82. Also, the Stimulation index in the test listed under Mus musculus [7] was determined as 0.72.
For `CC[C@@H](C)[C@@H](NC(=O)[C@@H]1CCCN1C(=O)[C@H](CCC(=O)O)NC(=O)[C@H](C)N)C(=O)N1CCC[C@H]1C(=O)N[C@H](Cc1ccc(O)cc1)C(=O)O`, the Stimulation index in the test listed under Mus musculus [1] is 1.32; in the test filed under Mus musculus [2], 1.27; in the test filed under Mus musculus [3], 1.3; in the test filed under Mus musculus [4] it was 1.32; in the test filed under Mus musculus [5], 0.84; in the test filed under Mus musculus [6], 0.89. In addition, the Stimulation index in the test filed under Mus musculus [7] is reported as 0.75.
Turning to `CC[C@H](C)[C@H](NC(=O)C1(NC(=O)[C@H](CCC(=O)O)NC(=O)[C@@H](N)C(C)C)CCCC1)C(=O)N1CCC[C@H]1C(=O)N[C@@H](Cc1ccc(O)cc1)C(=O)O` (H-VE[Ac5c]IPY-OH), the Stimulation index in the test filed under Mus musculus [1] is 0.69; in the test filed under Mus musculus [2], 0.7; in the test listed under Mus musculus [3], 1.09; in the test listed under Mus musculus [4] it was 1.1; in the test listed under Mus musculus [5] it was 0.65; in the test filed under Mus musculus [6], 0.86. The same compound yielded a Stimulation index in the test listed under Mus musculus [7] of 0.62.
As to `CC[C@H](C)[C@H](NC(=O)CNC(=O)CNC(=O)[C@@H](N)C(C)C)C(=O)N1CCC[C@H]1C(=O)N[C@@H](Cc1ccc(O)cc1)C(=O)O` (H-VGGIPY-OH), the Stimulation index stood at 0.93 in the test listed under Mus musculus [1]; 1.03 in the test filed under Mus musculus [2]; 1.15 in the test filed under Mus musculus [3]; 1.22 in the test listed under Mus musculus [4]; 0.66 in the test listed under Mus musculus [5]; 0.95 in the test filed under Mus musculus [6]. The Stimulation index in the test listed under Mus musculus [7] is recorded as 0.88.
In the case of `CC[C@H](C)[C@H](NC(=O)CCCNC(=O)[C@@H](N)C(C)C)C(=O)N1CCC[C@H]1C(=O)N[C@@H](Cc1ccc(O)cc1)C(=O)O` (H-V[GABA]IPY-OH), the Stimulation index in the test filed under Mus musculus [1] amounted to 0.55; in the test listed under Mus musculus [2] it was 0.73; in the test filed under Mus musculus [3] it was 0.69; in the test listed under Mus musculus [4], 0.88; in the test filed under Mus musculus [9] it was 0.74; in the test filed under Mus musculus [5], 0.67. The compound further registered a Stimulation index in the test listed under Mus musculus [6] of 0.77.

The values above are taken from ChEMBL document CHEMBL1130743, “Immunosuppressant activity in human beta-casein fragment analogs” (1998).
